Reference: ChEMBL document CHEMBL1250489, “Schiff bases of indoline-2,3-dione (isatin) derivatives and nalidixic acid carbohydrazide, synthesis, antitubercular activity and pharmacophoric model building” (2010)
≈ marks a conversion by molar mass, not a printed value. Calls of active or inactive are those of the source. The rule behind the calls is not given here.

Columns and labels:
[1] = test system: Mycobacterium intracellulare; experiment: Antitubercular activity against Mycobacterium intracellular ATCC 35743 after 48 hrs by agar dilution method; format: functional; conditions: ATCC 35743, 48 h
Procedure, shortened: (§1)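 Agar dilution MIC method. Compounds were dissolved in DMSO at 1 mg/ml and mixed into molten agar at 200 µg/ml. Active compounds were further diluted through 100, 50, 25, 12.5 and 6.25 down to 0.625 µg/ml. Plates had 3–4 mm agar depth. Inocula were overnight Mueller–Hinton broth cultures diluted 1:100 and radially streaked, then incubated 35 °C for 48 h. Isoniazid was the reference; drug-free and DMSO controls were included.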

[2] = test system: Mycobacterium xenopi; experiment: Antitubercular activity against Mycobacterium xenopi ATCC 14470 after 48 hrs by agar dilution method; format: functional; conditions: ATCC 14470, 48 h; procedure, shortened: as §1
[3] = test system: Mycobacteroides chelonae; experiment: Antitubercular activity against Mycobacterium chelonae ATCC 35751 after 48 hrs by agar dilution method; format: functional; conditions: ATCC 35751, 48 h; procedure, shortened: as §1
[4] = test system: Mycolicibacterium smegmatis; experiment: Antitubercular activity against Mycobacterium smegmatis ATCC 35797 after 48 hrs by agar dilution method; format: functional; conditions: ATCC 35797, 48 h
Procedure, shortened: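 MIC by agar dilution, NCCLS-like protocol. A 1 mg/ml DMSO stock is diluted in 10% molten agar to 200 µg/ml, then 100, 50, 25, 12.5, 6.25 down to 0.625 µg/ml. Plates are 3–4 mm deep. Overnight Mueller–Hinton cultures are diluted 1:100 and streaked radially. Incubation is 35 °C for 48 h. The control is DMSO in medium.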

[5] = test system: Mycolicibacterium smegmatis; experiment: Antitubercular activity against Mycobacterium smegmatis ATCC 35797 at 200 ug/ml after 48 hrs by agar dilution method; format: functional, organism-based; procedure, shortened: as §1
[6] = test system: Mycobacterium xenopi; experiment: Antitubercular activity against Mycobacterium xenopi ATCC 14470 at 200 ug/ml after 48 hrs by agar dilution method; format: functional, organism-based
Procedure, shortened: (§2)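 Agar dilution screen. Compounds are dissolved in DMSO at 1 mg/ml stock and mixed into 10% molten agar to 200 µg/ml. Plates are poured 3–4 mm deep. Overnight Mueller–Hinton broth cultures are diluted 1:100 and streaked radially. Plates are incubated at 35 °C for 48 h. Controls are strain with DMSO and medium only.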

[7] = test system: Mycobacteroides chelonae; experiment: Antitubercular activity against Mycobacterium chelonae ATCC 35751 at 200 ug/ml after 48 hrs by agar dilution method; format: functional, organism-based; procedure, shortened: as §2
[8] = test system: Mycobacterium intracellulare; experiment: Ratio of compound MIC to isoniazid MIC for Mycobacterium intracellular ATCC 35743; format: functional
[9] = test system: Mycobacterium xenopi; experiment: Ratio of compound MIC to isoniazid MIC for Mycobacterium xenopi ATCC 14470; format: functional
[10] = test system: Mycobacteroides chelonae; experiment: Ratio of compound MIC to isoniazid MIC for Mycobacterium chelonae ATCC 35751; format: functional
[11] = test system: Mycolicibacterium smegmatis; experiment: Ratio of compound MIC to isoniazid MIC for Mycobacterium smegmatis ATCC 35797; format: functional
[12] = test system: Mycobacterium intracellulare; experiment: Antitubercular activity against Mycobacterium intracellular ATCC 35743 at 200 ug/ml after 48 hrs by agar dilution method; format: functional, organism-based; procedure, shortened: as §2

Which results are given for NNC(=O)c1ccncc1 [ISONIAZID]?
MIC [1]: 12.5 µg/mL (≈ 91.1 µM); MIC [2]: 12.5 µg/mL (≈ 91.1 µM); MIC [3]: 12.5 µg/mL (≈ 91.1 µM); MIC [4]: 12.5 µg/mL (≈ 91.1 µM)

Which MIC [5] does the source give for CCN(CC)CN1C(=O)/C(=N\NC(=O)c2cn(CC)c3nc(C)ccc3c2=O)c2cc(Br)ccc21 here?
Its MIC is “inactive”.

For CCCN1C(=O)/C(=N\NC(=O)c2cn(CC)c3nc(C)ccc3c2=O)c2cc(Br)ccc21, which MIC [5] is on record?
The MIC was “inactive”.

What does the source list for CCn1cc(C(=O)N/N=C2\C(=O)N(C)c3ccccc32)c(=O)c2ccc(C)nc21?
MIC [1]: 200 µg/mL (≈ 514 µM); MIC [4]: 200 µg/mL (≈ 514 µM); MIC [6]: inactive; MIC [7]: inactive

For C=CCN1C(=O)/C(=N\NC(=O)c2cn(CC)c3nc(C)ccc3c2=O)c2cc(Br)ccc21, which MIC [5] is on record?
The MIC was “inactive”.

Which MIC [5] does the source give for CCn1cc(C(=O)N/N=C2\C(=O)N(C)c3ccc(Br)cc32)c(=O)c2ccc(C)nc21 here?
The MIC was “inactive”.

How did the MIC [1] turn out when CCN1C(=O)/C(=N\NC(=O)c2cn(CC)c3nc(C)ccc3c2=O)c2ccccc21 was run?
The MIC was 200 µg/mL (≈ 496 µM).

What about the MIC [2] of the same compound?
The MIC was 200 µg/mL (≈ 496 µM).

And the MIC [3]?
The MIC was 200 µg/mL (≈ 496 µM).

What about the MIC [4] of the same compound?
The MIC was 200 µg/mL (≈ 496 µM).

Which MIC [5] does the source give for CCn1cc(C(=O)N/N=C2\C(=O)N(CN3CCN(C)CC3)c3ccccc32)c(=O)c2ccc(C)nc21 here?
Its MIC is “inactive”.

What does the source list for CCn1cc(C(=O)N/N=C2\C(=O)N(Cc3ccccc3)c3ccccc32)c(=O)c2ccc(C)nc21?
MIC [1]: 0.625 µg/mL (≈ 1.34 µM); MIC [2]: 0.625 µg/mL (≈ 1.34 µM); MIC [3]: 0.625 µg/mL (≈ 1.34 µM); MIC [4]: 0.625 µg/mL (≈ 1.34 µM); Ratio [8]: 20; Ratio [9]: 20; Ratio [10]: 20; Ratio [11]: 20

For CCCN1C(=O)/C(=N\NC(=O)c2cn(CC)c3nc(C)ccc3c2=O)c2ccccc21, which MIC [5] is on record?
Its MIC is “inactive”.

CCN(CC)CN1C(=O)/C(=N\NC(=O)c2cn(CC)c3nc(C)ccc3c2=O)c2ccccc21 was tested. Which MIC [5] did it give?
Its MIC is “inactive”.

With CCn1cc(C(=O)N/N=C2\C(=O)Nc3ccccc32)c(=O)c2ccc(C)nc21 as the compound, how does the MIC [4] read?
Its MIC is 100 µg/mL (≈ 266 µM).

What about the MIC [12] of the same compound?
Its MIC is “inactive”.

And the MIC [6]?
Its MIC is “inactive”.

And the MIC [7]?
The MIC was “inactive”.

What does the source list for CCn1cc(C(=O)N/N=C2\C(=O)Nc3ccc(Br)cc32)c(=O)c2ccc(C)nc21?
MIC [4]: 200 µg/mL (≈ 440 µM); MIC [12]: inactive; MIC [6]: inactive; MIC [7]: inactive

What does the source list for CCn1cc(C(=O)N/N=C2\C(=O)N(Cc3ccccc3)c3ccc(Br)cc32)c(=O)c2ccc(C)nc21?
MIC [1]: 50 µg/mL (≈ 91.8 µM); MIC [2]: 50 µg/mL (≈ 91.8 µM); MIC [3]: 50 µg/mL (≈ 91.8 µM); MIC [4]: 50 µg/mL (≈ 91.8 µM)

CCN1C(=O)/C(=N\NC(=O)c2cn(CC)c3nc(C)ccc3c2=O)c2cc(Br)ccc21 was tested. Which MIC [1] did it give?
The MIC was 100 µg/mL (≈ 207 µM).

What about the MIC [2] of the same compound?
The MIC was 100 µg/mL (≈ 207 µM).

What about the MIC [4] of the same compound?
Its MIC is 100 µg/mL (≈ 207 µM).

What about the MIC [7] of the same compound?
Its MIC is “inactive”.

How did the MIC [5] turn out when C=CCN1C(=O)/C(=N\NC(=O)c2cn(CC)c3nc(C)ccc3c2=O)c2ccccc21 was run?
Its MIC is “inactive”.
